Screens: PubChem, several laboratories
Only some compounds are listed: those with a hit (about 1.8% of all), similar ones and a draw of the others.
GRK2 aptamer HTS: human GRK2 inhibition via aptamer displacement | P25098 | bead flow cytometry, FAM-aptamer displacement from GRK2 | 330,000 tested, 0.59% active | inhibition of aptamer binding, % at 10 µM;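 active = inhibition of aptamer binding above 40%, roughly 3 SD of noise, on plates passing a quality check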;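 note: median bead fluorescence of bound FAM aptamer so fluorescent compounds give negative values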
Target sequence (P25098 whole entry, looked up): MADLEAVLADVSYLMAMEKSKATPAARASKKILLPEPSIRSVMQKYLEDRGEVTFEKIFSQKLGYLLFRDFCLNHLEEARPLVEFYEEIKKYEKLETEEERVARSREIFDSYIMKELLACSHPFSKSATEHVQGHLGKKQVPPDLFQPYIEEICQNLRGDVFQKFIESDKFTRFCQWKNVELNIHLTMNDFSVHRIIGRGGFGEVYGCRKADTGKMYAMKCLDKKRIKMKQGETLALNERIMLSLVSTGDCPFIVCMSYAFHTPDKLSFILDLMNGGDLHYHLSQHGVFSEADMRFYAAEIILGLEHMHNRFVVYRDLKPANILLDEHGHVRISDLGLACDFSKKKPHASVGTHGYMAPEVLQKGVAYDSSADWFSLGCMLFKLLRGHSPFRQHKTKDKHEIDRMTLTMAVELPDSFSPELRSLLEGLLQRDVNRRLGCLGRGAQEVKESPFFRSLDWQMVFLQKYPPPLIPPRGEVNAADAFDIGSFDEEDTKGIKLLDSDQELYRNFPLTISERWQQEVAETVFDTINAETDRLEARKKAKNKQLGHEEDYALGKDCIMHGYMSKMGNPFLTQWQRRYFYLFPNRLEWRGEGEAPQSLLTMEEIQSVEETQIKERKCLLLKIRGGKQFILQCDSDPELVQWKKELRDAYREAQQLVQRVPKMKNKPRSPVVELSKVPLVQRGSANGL
DDE Tn6 FP inh: DD(E)-Tn6 binding inhibition, primary FP screen. 370,000 tested, 0.21% active. P02675. inhibition, % at 8.3 µM. Fibrin DD(E) TRITC-Tn6 fluorescence polarization displacement;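 active = inhibition above a per-campaign cutoff: mean of compounds within control limits plus 3 SD, cut at about 15% in these data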;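 note: 0% = median of all compound wells on the plate and 100% = blocking peptide control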
CAL PDZ FP-1: CAL PDZ (human) peptide binding inhibition; Q9HD26; purified CAL PDZ, TMR-peptide fluorescence polarization, 1 h; inhibition, % at 24.9 µM; 300,000 tested, 0.92% active; AID 602252;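 active = mean inhibition of at least 30% with at least half of replicates also reaching 30%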;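 note: 0% = DMSO neutral control and 100% = excess unlabeled competitor peptide PRC23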
DDE Tn7 FP inh: disrupts Tn7 cyclic peptide binding to fibrin D-Dimer-E complex; FP displacement of FITC-Tn7 peptide from fibrin DD(E); 0% = median of compound wells per plate; inhibition, % at 8.3 µM; 370,000 tested, 0.13% active; AID 720508;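 active = inhibition above the mean of compounds falling within the control limits plus 3 SD of them, cut at about 14% in these data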;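 note: 0% = plate median of compound wells and 100% = 10 µM Aha-Tn7 peptide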
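assay system = human clot-derived fibrin DD(E) complex | quantity = Fibrin-DD(E) at 2 µM final | timing = 10 min preincubation, 3 h with tracer, room temperature | signal = fluorescence polarization | measure = percent inhibition | benchmarks = high control wells with 10 µM unlabelled Aha-Tn7 peptide (full inhibition) | replicates = singlicate testing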
CAL PDZ FP-2: human CAL PDZ-peptide interaction inhibition. purified CAL PDZ, TMR-peptide fluorescence polarization, 1 h. inhibition, % at 20 µM. 330,000 tested, 0.02% active;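 active = highest replicate inhibition of at least 40%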;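 note: plate controls were DMSO neutral control wells for no effect and unlabeled competitor peptide control wells for full effect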
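System: tagged CAL PDZ domain. Schedule: 1 h room-temperature incubation prior to read. Signal: fluorescence polarization (mP). Measure: percent inhibition from loss of millipolarization.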
ARNT-TACC3 inh: ARNT/TACC3 interaction disruption; Q9Y6A5; 390,000 tested, 0.66% active; AlphaScreen His-ARNT PAS-B/GST-TACC3 binding, luminescence; TACC3 fragment carries E629A point mutation; inhibition, % at 9.99 µM;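 active = mean inhibition of replicates at least 50% and at least half of replicates each reaching 50%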;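 note: 0% = complete ARNT plus TACC3 wells and 100% = ARNT alone without TACC3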
GRK2 CP1: human GRK2 inhibition confirmation, cherry pick 1 | bead-bound GRK2, FAM-aptamer displacement, flow cytometry | 2,000 tested, 4% active | aptamer displacement, % at 10 µM | AID 504451 | shares compounds with GRK2 aptamer HTS;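 active = aptamer displacement above 40%, near three times the noise of non-fluorescent compounds, on plates passing quality checks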;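 note: negative values mostly reflect intrinsic compound fluorescence rather than true enhancement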
Aptamer quench: counter-screen for GRK2 aptamer inhibitors: fluorescent aptamer quenchers; Fluorescent RNA aptamer beads, quenching, flow cytometry; active compounds read high; 110 tested, under 10 active; fluorescence change (kMESF span), kMESF (no concentration beside the values); shares compounds with GRK2 aptamer HTS;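 active = compounds whose bead fluorescence drops by more than 37 kMESF across the dose range, marking them as dye quenchers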
FAM quench CP1: aptamer fluorescence quenching in GRK2 counter-screen; 2,000 tested, under 10 active; Carboxyfluorescein RNA aptamer on beads, flow cytometry quenching; active compounds read low; shares compounds with GRK2 aptamer HTS; fluorescence response (% of DMSO), % at 10 µM; AID 504580;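 active = compounds that quench the bead-bound fluorescent RNA probe, cutting fluorescence to under half of the solvent control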;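 note: counterscreen run without GRK2 so only probe quenching by compound is measured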
GRK2 confirm 2: confirmation of human GRK2 inhibitors binding RNA aptamer site; shares compounds with GRK2 aptamer HTS; bead-bound GRK2, FAM-aptamer displacement, flow cytometry; inhibition of aptamer binding, % at 10 µM; 360 tested, under 10 active; AID 504782;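 active = inhibition of aptamer binding above 40%, about triple the noise seen with nonglowing compounds, on plates passing quality control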;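 note: negative values mostly come from compounds that fluoresce themselves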
FAM quench SP: counter-screen for GRK2 binding hits: quenchers of fluorescent RNA aptamer | shares compounds with GRK2 aptamer HTS | fluorescence response vs DMSO, % at 10 µM | carboxyfluorescein RNA aptamer beads, flow cytometry quenching; active compounds read low | 360 tested, under 10 active;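 active = response vs DMSO under 50%, meaning signal dropped by over half, treated as fluorescence quencher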;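 note: labelled aptamer on streptavidin beads without GRK2 as a quench counter-screen; 100% = bead fluorescence of DMSO wells and lower means quenching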
FAM quench PS1: aptamer fluorescence quenching in GRK2 powder counter-screen; Bead-bound FAM RNA aptamer fluorescence quenching, flow cytometry; active compounds read low; 35 tested, under 10 active; shares compounds with GRK2 aptamer HTS; fluorescence ratio to DMSO, % at 11.1 µM;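 active = compounds that dim the fluorescent label, raw bead signal shifting by over 33 units between lowest and highest dose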
* marks the source's active call; other numbers are inactive results; . = no result shown.

SMILES	GRK2 aptamer HTS	DDE Tn6 FP inh	CAL PDZ FP-1	DDE Tn7 FP inh	CAL PDZ FP-2	ARNT-TACC3 inh	GRK2 CP1	FAM quench CP1	others
COc1ccc(OC)c2nc(-c3ccc4c(c3)OCO4)ccc12	42.0*	-0.1	-3.0	1.7	0.8	-14.4	.	.	GRK2 confirm 2=2.5;FAM quench SP=101.0
C[C@@H]1CN([C@H](C)CO)C(=O)c2cc(C#Cc3ccccc3F)cnc2O[C@@H]1CN(C)S(=O)(=O)c1ccccc1	.	.	.	.	.	-3.7	.	.
COc1cccc(-c2nnc(NC(=O)c3ccc(Cl)s3)o2)c1	52.0*	-4.6	.	-10.3	-2.4	43.1	-1.8	96.5
CCOc1ccc2nc(NC3=NC(c4ccc(OC)cc4)CC(=O)N3)nc(C)c2c1 (stereo not drawn)	38.0	4.9	-15.4	-5.5	-9.7	6.0	-25.2	106.8
N#CCc1nn(-c2ccc(Cl)cc2)c(N)c1C#N	1.0	-1.5	-0.6	4.1	-0.1	4.4	.	.
Cc1nc(Oc2cccc(Cl)c2)c2oc3ccccc3c2n1	41.0*	6.9	-2.2	-1.0	-1.5	-16.6	0.1	99.1
Cc1ccc(NC(=S)N2CCC(c3nc4ccccc4s3)CC2)cc1	64.0*	4.3	-3.1	-5.5	-3.5	11.3	-5.7	105.0
CCOc1cc(N2CCOCC2)c(OCC)cc1NC(=O)c1cccc(S(=O)(=O)N2CC(C)OC(C)C2)c1 (stereo not drawn)	.	-4.1	.	-12.6	.	.	.	.
C[C@H](CO)N1C[C@H](C)[C@@H](CN(C)C(=O)Nc2ccc(F)cc2)Oc2ccc(NC(=O)Nc3ccccc3)cc2C1=O	.	.	.	.	.	-7.8	.	.
CCOC(=O)c1cnc2c(C#N)c(C)nn2c1-c1ccccc1	0.0	5.0	.	9.8	-0.3	-5.6	.	.
Cc1ccc(S(=O)(=O)N2CCCCC2)cc1NC(=O)CSc1ncn[nH]1	0.0	3.6	.	0.9	-0.7	-5.2	.	.
Cc1ccccc1NC(=O)CN1C(=O)N/C(=C\c2ccc(N3CCOCC3)c(F)c2)C1=O	1.0	4.7	1.3	0.0	-0.3	-5.0	-0.5	98.0
O=C(c1ccc(-c2ccccc2)c(F)c1)C1CCCN(CCCn2cccn2)C1 (stereo not drawn)	0.0	-7.9	-4.5	8.2	-1.8	13.8	-4.6	99.9
CC(C)(C)c1nnc(NC(=O)CCS(=O)(=O)c2ccccc2)s1	6.0	2.7	.	-0.8	1.1	-6.7	0.9	96.7
O=C(N/N=C/c1cccnc1)c1cccc(NC(=O)c2ccc(Cl)cc2)c1	39.0	.	-4.6	.	-2.8	0.7	-4.7	93.1
CCCC#Cc1ccc2c(c1)O[C@@H](CN(C)C(=O)C1CC1)[C@@H](C)CN([C@H](C)CO)S2(=O)=O	.	.	.	.	.	11.1	.	.
Cc1ccc(-c2cc3onc(-c4ccccc4)c3c(=O)n2C)cc1	0.0	2.3	-7.8	5.4	-1.8	-3.2	.	.
COc1ccc(/C=C2\SC(=S)N(N3C(=O)CCC3=O)C2=O)cc1O	1.0	-6.2	7.0	6.0	0.8	.	11.7	59.7
COc1cccc(-c2cnc3c(c2)C(=O)N([C@H](C)CO)C[C@H](C)[C@H](CN(C)Cc2cccc(C(F)(F)F)c2)O3)c1	.	.	.	.	.	-1.2	.	.
O=C(Nc1ccccc1)Nc1cccc(C(F)(F)F)c1	0.0	-2.8	0.0	4.8	-0.5	-0.2	.	.
Cc1ccccc1NC(=O)CCS(=O)(=O)c1ccc(Br)s1	67.0*	-3.6	.	-2.1	-0.1	-7.0	38.3	100.0	Aptamer quench=11.5;FAM quench PS1=95.0
Cc1ccc(C(=O)CSc2nc3ccccc3c(=O)[nH]2)cc1C	61.0*	0.0	-4.4	7.5	0.9	3.8	3.4	103.2
N/C(=N\S(=O)(=O)c1cc(C(F)(F)F)cc(C(F)(F)F)c1)c1ccncc1	2.0	3.9	-4.9	8.6	-0.3	-8.0	.	.
CCOC(=O)c1cnc2c(C#N)c(C)nn2c1C	47.0*	1.9	-4.0	6.2	0.2	-5.4	-4.4	99.9
O=C(N[C@@H]1CC[C@@H](CCNS(=O)(=O)c2cccc(Cl)c2)O[C@@H]1CO)c1ccncc1	.	.	.	.	.	-20.3	.	.
SMILES	GRK2 aptamer HTS	DDE Tn6 FP inh	CAL PDZ FP-1	DDE Tn7 FP inh	CAL PDZ FP-2	ARNT-TACC3 inh	GRK2 CP1	FAM quench CP1	others
O=C(COC(=O)c1cccc(OC(F)F)c1)Nc1ncccn1	39.0	-7.2	3.2	0.8	-0.9	5.9	9.9	95.5
O=C(NCc1ccccc1)OCCCN1C(=O)CCC12CCCCC2	.	6.6	.	0.8	.	.	.	.
COc1cccc(S(=O)(=O)Nc2ccc3c(c2)C(=O)N(C)C[C@H](OC)[C@@H](C)CN[C@H](C)CO3)c1	.	.	.	.	.	-9.4	.	.
COC(=O)c1ccccc1NC(=O)CCS(=O)(=O)c1ccc(Br)s1	3.0	-6.8	0.4	-1.4	-2.1	5.8	-0.3	102.6	Aptamer quench=1.2;FAM quench PS1=99.0
OC(c1ccc(OCc2ccccc2)cc1)c1nnc(-c2ccccc2)o1 (stereo not drawn)	5.0	6.2	-2.3	-1.9	-1.5	-4.6	-0.5	98.0
CO[C@@H]1CN(C)C(=O)c2cc(NC(=O)Nc3ccccc3F)ccc2OC[C@@H](C)N(CC2CC2)C[C@@H]1C	.	.	.	.	.	-7.0	.	.
C[C@H](CO)N1C[C@H](C)[C@@H](CN(C)Cc2ccc(C(=O)O)cc2)Oc2ccc(NC(=O)Nc3ccc4c(c3)OCO4)cc2C1=O	.	.	.	.	.	-1.7	.	.
C[C@@H]1CN([C@@H](C)CO)C(=O)CCCn2cc(nn2)CO[C@H]1CN(C)S(=O)(=O)c1ccc(Oc2ccccc2)cc1	.	.	.	.	.	-26.4	.	.
C[C@@H]1CN([C@@H](C)CO)C(=O)Cc2cc(NC(=O)CCN3CCOCC3)ccc2O[C@@H]1CN(C)C(=O)Nc1ccc(C(F)(F)F)cc1	.	.	.	.	.	-7.0	.	.
Cc1ccc(NC(=O)CSC2=C(C#N)C(c3ccco3)C3=C(CCCC3=O)N2)cc1 (stereo not drawn)	57.0*	-0.2	-2.0	2.1	-3.9	0.4	0.3	93.8
CNC[C@@H]1Oc2c(NC(=O)c3nc4ccccc4s3)cccc2C(=O)N([C@@H](C)CO)C[C@@H]1C	.	.	.	.	.	-4.3	.	.
COc1cccc(NS(=O)(=O)c2c(C)n(C)c(=O)n(C)c2=O)c1	84.0*	-0.4	-4.5	-8.3	-0.2	-4.9	17.1	96.8
CC(C)CCNC(=O)C1COC(O)(C(Cc2ccccc2)NC(=O)[C@@H](NC(=O)OCc2ccccc2)C(C)C)CN1 (stereo partly drawn)	.	6.5	.	-2.2	.	.	.	.
